Assay results as given in ChEMBL document CHEMBL1255294, “Genetic and biochemical characterization of OXA-63, a new class D beta-lactamase from Brachyspira pilosicoli BM4442” (Antimicrob Agents Chemother, 2008).
Values after ≈ are worked out from the molar mass of the structure shown.

T1: Class D beta-lactamase (Brachyspira pilosicoli) (UniProt Q50H31)
T1 sequence (whole entry): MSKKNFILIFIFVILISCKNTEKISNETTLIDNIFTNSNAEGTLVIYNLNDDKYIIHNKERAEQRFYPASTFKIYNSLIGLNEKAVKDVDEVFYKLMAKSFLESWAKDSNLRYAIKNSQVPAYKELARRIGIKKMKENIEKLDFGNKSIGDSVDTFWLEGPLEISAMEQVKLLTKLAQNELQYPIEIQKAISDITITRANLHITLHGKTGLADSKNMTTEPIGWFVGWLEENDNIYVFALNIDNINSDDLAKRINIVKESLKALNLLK

T2: Class D beta-lactamase (Brachyspira pilosicoli, UniProt Q50H31)
T2 sequence (Q50H31 whole entry): T1 sequence (whole entry)

B1: Class D beta-lactamase (Brachyspira pilosicoli), Q50H31 (protein)
chain: T1 sequence (whole entry)

Experiments:
[1] = Activity of beta-lactamase FUS1 assessed as compound hydrolysis by spectrophotometry
[2] = Ratio of Kcat to Km for beta-lactamase FUS1 assessed as compound hydrolysis by spectrophotometry
[3] = Activity of beta-lactamase FUS1 assessed as compound hydrolysis by spectrophotometry relative to benzyl-penicillin; design: scale not given: the % may be the effect or the level left
[4] = target: T1, Class D beta-lactamase (Brachyspira pilosicoli); test: Activity of Brachyspira pilosicoli beta-lactamase OXA-63 expressed in Escherichia coli BL21 (DE3) assessed as compound hydrolysis by spectrophotometry relative to oxacillin; design: scale not given: the % may be the effect or the level left
Brachyspira pilosicoli [5] = test: Antimicrobial activity against Brachyspira pilosicoli 80.10 without producing beta-lactamase OXA-63 by disc diffusion method; assay type: functional
Method in brief: (§1)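 Disk diffusion was done on Mueller-Hinton agar supplemented with 5% sheep blood, following Comité de l'Antibiogramme de la Société Française de Microbiologie standards. Plates were incubated in an anaerobic jar at 37°C for 3 days.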

Brachyspira pilosicoli [6] = test: Antimicrobial activity against beta-lactamase OXA-63 producing Brachyspira pilosicoli isolate BM4442 isolated from feces of patient with diarrhea by disc diffusion method; assay type: functional; method in brief: as §1
Escherichia coli [7] = test: Antimicrobial activity against Escherichia coli JM83 without producing beta-lactamase OXA-63 after 3 days by Etest; assay type: functional
Escherichia coli [8] = test: Antimicrobial activity against Escherichia coli JM83 harboring beta-lactamase OXA-63 after 3 days by Etest; assay type: functional
Method in brief: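 MICs for E. coli JM83 transformants were read by Etest on Mueller-Hinton agar. Transformants were selected on BHI agar with ampicillin 50 µg/ml and kanamycin 40 µg/ml.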

Class D beta-lactamase = target: T2, Class D beta-lactamase; test: Inhibition of Brachyspira pilosicoli beta-lactamase OXA-63 expressed in Escherichia coli BL21 (DE3) assessed as reduction in nitrocefin hydrolysis by spectrophotometry relative to oxacillin
Method in brief: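 C-terminal His6-tagged OXA-63 was expressed in E. coli BL21(DE3)pLys with 0.5 mM IPTG for 4 h at 28°C and purified by nickel affinity. Enzyme (50 to 150 nM) was preincubated with inhibitor for 30 min at 25°C in 100 mM sodium phosphate, pH 7.0. 100 µM nitrocefin was then added, and initial hydrolysis rates were read spectrophotometrically. IC50 was the concentration halving the rate.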

[9] = substrate: CC(=O)OCC1=C(C(=O)O)N2C(=O)[C@@H](NC(=O)Cc3cccs3)[C@H]2SC1; test: (§2) Activity of Brachyspira pilosicoli beta-lactamase OXA-63 expressed in Escherichia coli BL21 (DE3) assessed as compound hydrolysis by spectrophotometry
[10] = substrate: CC1(C)S[C@@H]2[C@H](NC(=O)C(C(=O)O)c3ccccc3)C(=O)N2[C@H]1C(=O)O; test: as §2
[11] = substrate: CC1(C)S[C@@H]2[C@H](NC(=O)Cc3ccccc3)C(=O)N2[C@H]1C(=O)O; test: as §2
[12] = substrate: CC1(C)S[C@@H]2[C@H](NC(=O)[C@H](N)c3ccccc3)C(=O)N2[C@H]1C(=O)O; test: as §2
[13] = substrate: CCN1CCN(C(=O)N[C@@H](C(=O)N[C@@H]2C(=O)N3[C@@H]2SC(C)(C)[C@@H]3C(=O)O)c2ccccc2)C(=O)C1=O; test: as §2
[14] = substrate: CO/N=C(\C(=O)N[C@@H]1C(=O)N2C(C(=O)O)=C(COC(N)=O)CS[C@H]12)c1ccco1; test: as §2
[15] = substrate: Cc1onc(-c2ccccc2)c1C(=O)N[C@@H]1C(=O)N2[C@@H]1SC(C)(C)[C@@H]2C(=O)O; test: as §2
[16] = substrate: CC1(C)S[C@@H]2[C@H](NC(=O)C(C(=O)O)c3ccccc3)C(=O)N2[C@H]1C(=O)O; test: (§3) Ratio of Kcat to Km for Brachyspira pilosicoli beta-lactamase OXA-63 expressed in Escherichia coli BL21 (DE3) assessed as compound hydrolysis by spectrophotometry
[17] = substrate: CC1(C)S[C@@H]2[C@H](NC(=O)Cc3ccccc3)C(=O)N2[C@H]1C(=O)O; test: as §3
[18] = substrate: CC1(C)S[C@@H]2[C@H](NC(=O)[C@H](N)c3ccccc3)C(=O)N2[C@H]1C(=O)O; test: as §3
[19] = substrate: CCN1CCN(C(=O)N[C@@H](C(=O)N[C@@H]2C(=O)N3[C@@H]2SC(C)(C)[C@@H]3C(=O)O)c2ccccc2)C(=O)C1=O; test: as §3
[20] = substrate: Cc1onc(-c2ccccc2)c1C(=O)N[C@@H]1C(=O)N2[C@@H]1SC(C)(C)[C@@H]2C(=O)O; test: as §3

| Molecule | Km [1] | kcat [1] | kcat/Km [2] | MIC (Brachyspira pilosicoli [5]) | MIC (Brachyspira pilosicoli [6]) | MIC (Escherichia coli [7]) | MIC (Escherichia coli [8]) | other results |
| --- | --- | --- | --- | --- | --- | --- | --- | --- |
| CC(=O)OCC1=C(C(=O)O)N2C(=O)[C@@H](NC(=O)Cc3cccs3)[C@H]2SC1 | 47 µM | 4.1 s⁻¹ | 8.7 ×10⁵ /M/s | – | – | – | – | Activity [3]: 0.1% |
| CC1(C)S[C@@H]2[C@H](NC(=O)[C@H](N)c3ccccc3)C(=O)N2[C@H]1C(=O)O | 76 µM | 45 s⁻¹ | 5.7 ×10⁵ /M/s | – | – | – | – | Activity [4]: 15%; Activity [3]: 0.7% |
| CO/N=C(\C(=O)N[C@@H]1C(=O)N2C(C(=O)O)=C(COC(N)=O)CS[C@H]12)c1ccco1 | > 400 µM | > 1.8 s⁻¹ | 4.5 ×10⁵ /M/s | – | – | – | – | Activity [3]: 0.005% |
| CC1(C)S[C@@H]2[C@H](NC(=O)[C@H](N)c3ccc(O)cc3)C(=O)N2[C@H]1C(=O)O [AMOXICILLIN] | – | – | – | 0.047 µg/mL (≈ 0.129 µM) | 1.5 µg/mL (≈ 4.1 µM) | 6 µg/mL (≈ 16.4 µM) | 256 µg/mL (≈ 701 µM) | – |
| C[C@H]1[C@H](NC(=O)/C(=N\OC(C)(C)C(=O)O)c2csc(N)n2)C(=O)N1S(=O)(=O)O [AZTREONAM] | – | – | – | 1 µg/mL (≈ 2.3 µM) | 1 µg/mL (≈ 2.3 µM) | 0.19 µg/mL (≈ 0.436 µM) | 0.19 µg/mL (≈ 0.436 µM) | – |
| CO/N=C(\C(=O)N[C@@H]1C(=O)N2C(C(=O)O)=C(COC(C)=O)CS[C@H]12)c1csc(N)n1 [CEFOTAXIME] | – | – | – | < 0.016 µg/mL | 0.032 µg/mL (≈ 0.0703 µM) | 0.064 µg/mL (≈ 0.141 µM) | 0.064 µg/mL (≈ 0.141 µM) | – |
| CC(C)(O/N=C(\C(=O)N[C@@H]1C(=O)N2C(C(=O)[O-])=C(C[n+]3ccccc3)CS[C@H]12)c1csc(N)n1)C(=O)O [CEFTAZIDIME] | – | – | – | 4 µg/mL (≈ 7.32 µM) | 4 µg/mL (≈ 7.32 µM) | 0.5 µg/mL (≈ 0.915 µM) | 0.5 µg/mL (≈ 0.915 µM) | – |
| O=C(O)[C@H]1/C(=C/CO)O[C@@H]2CC(=O)N21 [CLAVULANIC ACID] | – | – | – | – | – | – | – | IC50 (Class D beta-lactamase): 2000 nM |
| C[C@@H](O)[C@H]1C(=O)N2C(C(=O)O)=C(SCCNC=N)C[C@H]12 [IMIPENEM ANHYDROUS] | – | – | – | < 4 µg/mL | < 4 µg/mL | < 4 µg/mL | 4 µg/mL (≈ 13.4 µM) | – |
| C[C@@H](O)[C@H]1C(=O)N2C(C(=O)O)=C(S[C@@H]3CN[C@H](C(=O)N(C)C)C3)[C@H](C)[C@H]12 [MEROPENEM] | – | – | – | 0.032 µg/mL (≈ 0.0834 µM) | 0.032 µg/mL (≈ 0.0834 µM) | 0.032 µg/mL (≈ 0.0834 µM) | 0.016 µg/mL (≈ 0.0417 µM) | – |
| Cc1onc(-c2ccccc2)c1C(=O)N[C@@H]1C(=O)N2[C@@H]1SC(C)(C)[C@@H]2C(=O)O [OXACILLIN] | 36 µM | 780 s⁻¹ | 2.1 ×10⁷ /M/s | 0.125 µg/mL (≈ 0.311 µM) | > 256 µg/mL | – | – | Activity [3]: 25% |
| CC1(C)S[C@@H]2[C@H](NC(=O)Cc3ccccc3)C(=O)N2[C@H]1C(=O)O [PENICILLIN G] | 10 µM | 830 s⁻¹ | 8.3 ×10⁷ /M/s | 0.023 µg/mL (≈ 0.0688 µM) | 2 µg/mL (≈ 5.98 µM) | 24 µg/mL (≈ 71.8 µM) | 256 µg/mL (≈ 766 µM) | Activity [4]: 25.5% |
| CCN1CCN(C(=O)N[C@@H](C(=O)N[C@@H]2C(=O)N3[C@@H]2SC(C)(C)[C@@H]3C(=O)O)c2ccccc2)C(=O)C1=O [PIPERACILLIN] | – | – | – | 0.016 µg/mL (≈ 0.0309 µM) | 48 µg/mL (≈ 92.7 µM) | 1.5 µg/mL (≈ 2.9 µM) | 96 µg/mL (≈ 185 µM) | Activity [4]: 6.5% |
| CC1(C)[C@H](C(=O)O)N2C(=O)C[C@H]2S1(=O)=O [SULBACTAM] | – | – | – | – | – | – | – | IC50 (Class D beta-lactamase): 12000 nM |
| C[C@]1(Cn2ccnn2)[C@H](C(=O)O)N2C(=O)C[C@H]2S1(=O)=O [TAZOBACTAM] | – | – | – | – | – | – | – | IC50 (Class D beta-lactamase): 160 nM |
| B1 | – | – | – | – | – | – | – | kcat [9]: Not Active; Km [10]: 17 µM; kcat [10]: 1.1 s⁻¹; Km [11]: 19 µM; kcat [11]: 4.9 s⁻¹; Km [12]: 43 µM; kcat [12]: 6.6 s⁻¹; Km [13]: 33 µM; kcat [13]: 2.1 s⁻¹; kcat [14]: Not Active; Km [15]: 115 µM; kcat [15]: 113 s⁻¹; kcat/Km [16]: 6.5 ×10⁴ /M/s; kcat/Km [17]: 2.5 ×10⁵ /M/s; kcat/Km [18]: 1.5 ×10⁵ /M/s; kcat/Km [19]: 6.4 ×10⁴ /M/s; kcat/Km [20]: 9.8 ×10⁵ /M/s |
